Read-outs that look alike come from different tables or passages of the source. Numbered stars: 1 amine (or outer) side, 2 acyl side, 3 side chain; on linkers, the order of the positions; unused ones are H or OH. Bridge positions count the residues as written; N and C are the ends. Square brackets hold non-standard residues; d marks the D form. Peptide text beside a SMILES is read from it. I, II: the chains in the order shown. Actinocin(9to1) = Cc1c2oc3c(C)ccc(C(=O)[*:1])c3nc-2c(C(=O)[*:2])c(N)c1=O; NMeV = CN[C@H](C(=O)O)C(C)C; Sar = CNCC(=O)O
Assays:
[1] = type: in vivo, human
In short: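 Five 2.5 mL catheter samples (three-draw-flush) taken on one of two random schedules, 5 min to 48-168 h post-infusion. Sodium-heparin plasma was separated within 6 h and frozen. LC-MS/MS, LLOQ 0.5 ng/mL. Noncompartmental: k_z from the last 3 points; AUC by linear trapezoid plus Clast/k_z; CL = dose/AUC∞; Vz = dose/(k_z·AUC∞). Episodes were compared by paired two-sided t-test on log-transformed differences.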

patients <17 years old [2] = test: Actinomycin-D target toxicities; type: in vivo, human; conditions: during the study
In short: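 Actinomycin-D given to patients in four age cohorts (<1, 1 to <3, 3 to <12, 12 to <17 years). Grade 3 ALT, AST, GGT elevation, sinusoidal obstructive syndrome, and grade 3 neutrophil or platelet decrease were reported weekly for 21 days after PK sampling. Only new-onset events or grade increases over baseline counted. Each toxicity was related to PK and demographics by univariate logistic regression, then backward-selection multivariate regression.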

patients <17 years old [3] = test: Vincristine target toxicity; type: in vivo, human; conditions: greater than baseline; weekly for one month and monthly for 6 months from sampling
In short: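 Vincristine-treated patients in four age cohorts were graded for neuropathy by CTC v3 (before 10/1/10) or CTCAE 4.03. Assessed weekly for one month, then monthly for 6 months from PK sampling. Only new-onset events or grade increases over baseline after sampling counted. Incidence was related to PK parameters and demographics by univariate logistic regression, then backward-selection multivariate regression.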

[4] = patients (n = 17) with two episodes of sampling, ratio (95% CI), P=0.05

Row | SMILES | half-life ([1]; all ages, n=52 patients, median, CV 60%) [h] | Clearance ([1]; all ages, n=52 patients, median, CV 90%) [L/hr/m^2] | median AUC of the youngest group, lower than the oldest groups ([1]; children <1 year vs oldest groups, consistent with the difference in dose) | sinusoidal obstructive syndrome (patients <17 years old [2]) | patients with grade 3 peripheral motor neuropathy (patients <17 years old [3]) | patients with grade 3 peripheral sensory neuropathy (patients <17 years old [3]) | Clearance ([1]; all ages, n=132 patients, median, CV 67%) [L/hr/m^2] | half-life ([1]; all ages, n=132 patients, median, CV 73%) [h] | AUC ([1]; all ages, n=132 patients, median, CV 98%) [ng·h/mL] | clearance, ratio between two sampling episodes ([1]; patients (n = 17) with two episodes of sampling, ratio (95% CI), P=0.04) | CL/BSA, ratio between two sampling episodes [1, 4] | Vz/BSA, ratio between two sampling episodes [1, 4]
1 | Cc1c2oc3c(C)ccc(C(=O)N[C@@H]4C(=O)N[C@H](C(C)C)C(=O)N5CCC[C@H]5C(=O)N(C)CC(=O)N(C)[C@@H](C(C)C)C(=O)O[C@@H]4C)c3nc-2c(C(=O)N[C@@H]2C(=O)N[C@H](C(C)C)C(=O)N3CCC[C@H]3C(=O)N(C)CC(=O)N(C)[C@@H](C(C)C)C(=O)O[C@@H]2C)c(N)c1=O [Actinomycin-D] (I: T[dV]P[Sar][NMeV] / II: T[dV]P[Sar][NMeV]; ester I:1-I:C, II:1-II:C; linker I:N-II:N via Actinocin(9to1)) | 25 | 4.6 | approximately 50% | No participant experienced sinusoidal obstructive syndrome |  |  |  |  |  |  |  | 
2 | CC[C@]1(O)C[C@H]2CN(CCc3c([nH]c4ccccc34)[C@@](C(=O)OC)(c3cc4c(cc3OC)N(C=O)[C@H]3[C@@](O)(C(=O)OC)[C@H](OC(C)=O)[C@]5(CC)C=CCN6CC[C@]43[C@@H]65)C2)C1 [Vincristine] |  |  |  |  | four | four | 17.2 | 14.6 | 78 | 1.54 (1.03,2.31) | 1.50 (0.99–2.25) | 1.56 (0.99–2.46)
